Results from ChEMBL document CHEMBL1153921, “Design, synthesis, and biological evaluation of novel 1-(1H-1,2,4-triazole-1-yl)-2-(2,4-difluorophenyl)-3-substituted benzylamino-2-propanols” (2009).
≈ marks a conversion by molar mass, not a printed value.

Experiments:
Assay type in all cases: functional
Aspergillus fumigatus = experiment: Antimicrobial activity against Aspergillus fumigatus by micro-broth dilution method
In short: (§1)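 Clinical isolates. Tested by broth microdilution in 96-well plates following NCCLS M27-A2. MIC80, the minimum concentration inhibiting growth by 80%, was recorded. Marketed reference antifungals were included as positive controls.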

Candida albicans = experiment: Antimicrobial activity against Candida albicans by micro-broth dilution method
In short: (§2)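 ATCC standard strains. Broth microdilution in 96-well plates following NCCLS M27-A2 (reference broth dilution method for yeasts). Endpoint is MIC80, the lowest concentration giving 80% growth inhibition. Marketed reference antifungals ran alongside as positive controls.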

Pichia kudriavzevii = experiment: Antimicrobial activity against Candida krusei by micro-broth dilution method; in short: as §1
Candida tropicalis = experiment: Antimicrobial activity against Candida tropicalis by micro-broth dilution method; in short: as §1
Trichophyton rubrum = experiment: Antimicrobial activity against Trichophyton rubrum by micro-broth dilution method; in short: as §1
Candida parapsilosis = experiment: Antimicrobial activity against Candida parapsilosis by micro-broth dilution method; conditions: Lodderomyces parapsilosis; in short: as §1
Nannizzia gypsea = experiment: Antimicrobial activity against Microsporum gypseum by micro-broth dilution method; in short: as §1
Cryptococcus neoformans = experiment: Antimicrobial activity against Cryptococcus neoformans by micro-broth dilution method; in short: as §2

MIC80 (Aspergillus fumigatus) [µg/mL] | MIC80 (Candida albicans) [µg/mL] | MIC80 (Pichia kudriavzevii) [µg/mL] | MIC80 (Candida tropicalis) [µg/mL] | MIC80 (Trichophyton rubrum) [µg/mL] | MIC80 (Candida parapsilosis) [µg/mL] | MIC80 (Nannizzia gypsea) [µg/mL] | MIC80 (Cryptococcus neoformans) [µg/mL] | Structure (SMILES)
64 (≈ 148 µM) | 0.0156 (≈ 0.0362 µM) | 0.0625 (≈ 0.145 µM) | 0.25 (≈ 0.579 µM) | 0.25 (≈ 0.579 µM) | 0.0625 (≈ 0.145 µM) | 0.0156 (≈ 0.0362 µM) | 0.25 (≈ 0.579 µM) | CCCN(Cc1ccc([N+](=O)[O-])cc1)CC(O)(Cn1cncn1)c1ccc(F)cc1F (stereo unspecified)
> 64 | 0.0156 (≈ 0.0373 µM) | 1 (≈ 2.39 µM) | 0.25 (≈ 0.597 µM) | 1 (≈ 2.39 µM) | 0.25 (≈ 0.597 µM) | 0.0625 (≈ 0.149 µM) | 0.25 (≈ 0.597 µM) | CCCCN(Cc1cccc(F)c1)CC(O)(Cn1cncn1)c1ccc(F)cc1F (stereo unspecified)
> 64 | 0.25 (≈ 0.597 µM) | 1 (≈ 2.39 µM) | 0.25 (≈ 0.597 µM) | 1 (≈ 2.39 µM) | 0.0625 (≈ 0.149 µM) | 0.0156 (≈ 0.0373 µM) | 0.25 (≈ 0.597 µM) | CCCCN(Cc1ccc(F)cc1)CC(O)(Cn1cncn1)c1ccc(F)cc1F (stereo unspecified)
> 64 | 0.0625 (≈ 0.156 µM) | 0.0625 (≈ 0.156 µM) | 0.0625 (≈ 0.156 µM) | 4 (≈ 9.99 µM) | 0.0625 (≈ 0.156 µM) | 0.0039 (≈ 0.00974 µM) | 0.25 (≈ 0.624 µM) | CCCN(Cc1ccccc1C)CC(O)(Cn1cncn1)c1ccc(F)cc1F (stereo unspecified)
> 64 | 0.25 (≈ 0.549 µM) | 1 (≈ 2.2 µM) | 1 (≈ 2.2 µM) | 0.25 (≈ 0.549 µM) | 1 (≈ 2.2 µM) | 1 (≈ 2.2 µM) | 16 (≈ 35.1 µM) | CC(C)N(Cc1ccc(Cl)cc1Cl)CC(O)(Cn1cncn1)c1ccc(F)cc1F (stereo unspecified)
> 64 | 0.25 (≈ 0.594 µM) | 0.25 (≈ 0.594 µM) | 0.25 (≈ 0.594 µM) | 4 (≈ 9.5 µM) | 0.25 (≈ 0.594 µM) | 0.0156 (≈ 0.0371 µM) | 0.0625 (≈ 0.148 µM) | CCCN(Cc1ccccc1Cl)CC(O)(Cn1cncn1)c1ccc(F)cc1F (stereo unspecified)
64 (≈ 158 µM) | 0.0625 (≈ 0.155 µM) | 0.0625 (≈ 0.155 µM) | 0.0625 (≈ 0.155 µM) | 0.25 (≈ 0.618 µM) | 0.0625 (≈ 0.155 µM) | 0.0625 (≈ 0.155 µM) | 0.0625 (≈ 0.155 µM) | CC(C)N(Cc1cccc(F)c1)CC(O)(Cn1cncn1)c1ccc(F)cc1F (stereo unspecified)
> 64 | 0.25 (≈ 0.537 µM) | 0.25 (≈ 0.537 µM) | 0.0625 (≈ 0.134 µM) | 0.0625 (≈ 0.134 µM) | 0.0625 (≈ 0.134 µM) | 0.0156 (≈ 0.0335 µM) | 0.25 (≈ 0.537 µM) | CC(C)N(Cc1ccccc1Br)CC(O)(Cn1cncn1)c1ccc(F)cc1F (stereo unspecified)
> 64 | 0.0156 (≈ 0.0386 µM) | 0.0625 (≈ 0.155 µM) | 0.25 (≈ 0.618 µM) | 1 (≈ 2.47 µM) | 0.0625 (≈ 0.155 µM) | 0.0625 (≈ 0.155 µM) | 0.0625 (≈ 0.155 µM) | CCCN(Cc1cccc(F)c1)CC(O)(Cn1cncn1)c1ccc(F)cc1F (stereo unspecified)
> 64 | 0.25 (≈ 0.549 µM) | 1 (≈ 2.2 µM) | 4 (≈ 8.78 µM) | 1 (≈ 2.2 µM) | 1 (≈ 2.2 µM) | 0.0156 (≈ 0.0343 µM) | 1 (≈ 2.2 µM) | CCCN(Cc1ccc(Cl)cc1Cl)CC(O)(Cn1cncn1)c1ccc(F)cc1F (stereo unspecified)
64 (≈ 166 µM) | 0.0156 (≈ 0.0404 µM) | 0.25 (≈ 0.647 µM) | 0.25 (≈ 0.647 µM) | 0.0625 (≈ 0.162 µM) | 0.0625 (≈ 0.162 µM) | 0.0156 (≈ 0.0404 µM) | 0.25 (≈ 0.647 µM) | CC(C)N(Cc1ccccc1)CC(O)(Cn1cncn1)c1ccc(F)cc1F (stereo unspecified)
64 (≈ 152 µM) | 0.0625 (≈ 0.148 µM) | 0.0625 (≈ 0.148 µM) | 0.25 (≈ 0.594 µM) | 1 (≈ 2.38 µM) | 0.25 (≈ 0.594 µM) | 0.0625 (≈ 0.148 µM) | 0.0625 (≈ 0.148 µM) | CCCN(Cc1ccc(Cl)cc1)CC(O)(Cn1cncn1)c1ccc(F)cc1F (stereo unspecified)
> 64 | 0.0625 (≈ 0.155 µM) | 0.0625 (≈ 0.155 µM) | 0.25 (≈ 0.618 µM) | 0.25 (≈ 0.618 µM) | 0.0625 (≈ 0.155 µM) | 0.0625 (≈ 0.155 µM) | 0.0625 (≈ 0.155 µM) | CC(C)N(Cc1ccc(F)cc1)CC(O)(Cn1cncn1)c1ccc(F)cc1F (stereo unspecified)
> 64 | 0.0625 (≈ 0.148 µM) | 0.0625 (≈ 0.148 µM) | 0.25 (≈ 0.594 µM) | 0.25 (≈ 0.594 µM) | 0.25 (≈ 0.594 µM) | 0.0625 (≈ 0.148 µM) | 0.25 (≈ 0.594 µM) | CC(C)N(Cc1ccccc1Cl)CC(O)(Cn1cncn1)c1ccc(F)cc1F (stereo unspecified)
64 (≈ 160 µM) | 1 (≈ 2.5 µM) | 0.25 (≈ 0.624 µM) | 1 (≈ 2.5 µM) | 0.0625 (≈ 0.156 µM) | 0.25 (≈ 0.624 µM) | 0.0625 (≈ 0.156 µM) | 0.25 (≈ 0.624 µM) | Cc1ccc(CN(CC(O)(Cn2cncn2)c2ccc(F)cc2F)C(C)C)cc1 (stereo unspecified)
> 64 | 0.0156 (≈ 0.0404 µM) | 0.0625 (≈ 0.162 µM) | 0.0625 (≈ 0.162 µM) | 0.0625 (≈ 0.162 µM) | 0.0625 (≈ 0.162 µM) | 0.0156 (≈ 0.0404 µM) | 0.0625 (≈ 0.162 µM) | CCCN(Cc1ccccc1)CC(O)(Cn1cncn1)c1ccc(F)cc1F (stereo unspecified)
> 64 | 0.0156 (≈ 0.0386 µM) | 0.0625 (≈ 0.155 µM) | 0.0625 (≈ 0.155 µM) | 1 (≈ 2.47 µM) | 0.0625 (≈ 0.155 µM) | 0.0156 (≈ 0.0386 µM) | 0.25 (≈ 0.618 µM) | CCCN(Cc1ccccc1F)CC(O)(Cn1cncn1)c1ccc(F)cc1F (stereo unspecified)
